Experimental data pooled from the literature.
Protocols differ between the studies behind these lines.
Observed: enzyme activity
Mode: inhibitor
INSR: Insulin receptor (INSR, Homo sapiens, UniProt P06213)
INSR phosphorylated: Insulin receptor, phosphorylated (INSR, Homo sapiens, UniProt P06213)

Nc1nc(NC2CCCCC2)sc1C(=O)c1ccccc1
remaining activity (INSR; 10 µM): 75%

CCCOc1ccc(OC)c(F)c1C(=O)c1ccc(C(=O)N[C@@H]2CNC[C@H]2NC(=O)c2ccc3[nH]ncc3c2)cc1
remaining activity (INSR; 10 µM): 101%

Cc1cnc(NC2CCOCC2)nc1-n1cnc(C(=O)NC(CN)c2cc(F)cc(Cl)c2)c1 (stereo not drawn)
remaining activity (INSR phosphorylated; radiometric; 1 µM): 104%

Oc1cccc(-c2nc(N3CCOCC3)c3oc4ncccc4c3n2)c1
remaining activity (INSR; 10 µM): 80%

Cc1ccc(NC(=O)c2ccc(C)c(C(F)(F)F)c2)cc1C#Cc1nn(C2CCC(O)CC2)c2ncnc(N)c12 (stereo not drawn)
remaining activity (INSR phosphorylated; 10 µM): 89%

COc1cc(Cl)c(C(=O)N[C@@H](CN[C@H]2CC[C@@H](N)CC2)Cc2ccc(C#N)cc2)cc1-c1ccc(CN[C@H](C)c2ccc(C)cc2)o1
remaining activity (INSR; 1 µM): 97%

COc1cc(Nc2cnc(C#N)c(O[C@H](C)CN(C)C)n2)ncc1-c1cnn(C)c1
remaining activity (INSR; radiometric; 1 µM): 98%

Cc1[nH]c(/C=C2\C(=O)Nc3ccc(F)cc32)c(C)c1C(=O)N[C@H]1CCN(C(=O)N(C)C)C1
remaining activity (INSR; 1 µM): 87%

CCN(CC)c1ccc(C2=NNC(=O)CC2C)cc1[N+](=O)[O-] (stereo not drawn)
remaining activity (INSR; 10 µM): 94%

FC(F)c1nc2ccccc2n1-c1nc(N2CCOCC2)nc(N2CCOCC2)n1
remaining activity (INSR; 10 µM): 104%

Cc1sc(C(=O)NC2COC2)cc1-n1cc(NC(=O)Nc2c(F)cccc2Cl)cn1
remaining activity (INSR; 10 µM): 85.5%

CC(C)(C)c1nc(-c2cccc(NS(=O)(=O)c3c(F)cccc3F)c2F)c(-c2ccnc(N)n2)s1
remaining activity (INSR; radiometric; 1 µM): 108%
